The test system of data set [1] is Mus musculus. Kind of data set: Oral bioavailability in mouse at 2 mg/kg. Format: ADME, organism-based. The settings on record: in vivo. The essentials: (§1)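 Mouse pharmacokinetics. Each compound was dosed 1 mg/kg IV and 2 mg/kg PO. From these the following were derived: clearance, half-life, PO AUC, PO Cmax, volume of distribution and oral bioavailability (F%).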

Data set [2] has as its target T1, Nicotinic acetylcholine receptor alpha4/beta2/alpha5 (Homo sapiens) (UniProt P17787+P43681+P30532). Kind of data set: Positive allosteric modulation of human alpha4beta2alpha5 nACHR expressed in HEK-tsA201 cells assessed as potentiation of nicotine-induced current preincubated for 15 mins followed by nicotine-treatment by fluorometric analysis relative to NS9283. Format: cell-based. The essentials: (§2)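 Human AChR subtypes were stably expressed in HEK tsA201 cells grown in DMEM with 10% FBS at 37 °C. Plating was 150,000/well for lines without α5 and 200,000/well for α5 lines, on poly-D-lysine plates. β2-containing lines were incubated 20 h at 29 °C before testing. Serial dilutions of compound were added 15 min before nicotine. Membrane-potential fluorescence was read on a FLEXstation, with 3–4 wells per point and a Hill equation fit.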

Data set [3] has as its target T1, Nicotinic acetylcholine receptor alpha4/beta2/alpha5 (Homo sapiens). Kind of data set: Positive allosteric modulation of human alpha4beta2alpha5 nACHR expressed in HEK-tsA201 cells assessed as potentiation of nicotine-induced current at 1 uM preincubated for 15 mins followed by nicotine-treatment by fluorometric analysis. The data set is classed as cell-based. The gist of the method:
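In human α4β2α5 AChR HEK tsA201 cells (200,000/well, 20 h at 29 °C before testing), compound was added 15 min before nicotine. Potentiation of the nicotine response was read by membrane-potential fluorescence on a FLEXstation, with 3–4 wells averaged per point.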

The target in data set [4] is Nicotinic acetylcholine receptor alpha3/beta4/alpha5 (Homo sapiens) (UniProt P30926+P32297+P30532). Put plainly: Positive allosteric modulation of human alpha3beta4alpha5 nACHR expressed in HEK-tsA201 cells assessed as potentiation of nicotine-induced current preincubated for 15 mins followed by nicotine-treatment by fluorometric analysis. Format: cell-based. The essentials: as §2

Data set [5] addresses T2, Neuronal acetylcholine receptor; alpha4/beta2 (Homo sapiens, UniProt P17787+P43681). Put plainly: Positive allosteric modulation of human alpha4beta2 nACHR expressed in HEK-tsA201 cells assessed as potentiation of nicotine-induced current preincubated for 15 mins followed by nicotine-treatment by fluorometric analysis. The data set is classed as cell-based. The essentials: as §2

The subject of data set [6] is Mus musculus. Put plainly: Volume of distribution in mouse at 1 mg/kg, iv and 2 mg/kg, po. Format: ADME, organism-based. Particulars: in vivo. The gist of the method:
as §1

Data set [7] is described as follows: Cmax in mouse at 2 mg/kg, po. The data set is classed as ADME, organism-based. Set-up: dose 2 mg/kg, route oral. Particulars: in vivo. The essentials: as §1
In data set [8] the target is Nicotinic acetylcholine receptor alpha3/beta2/alpha5 (Homo sapiens) (UniProt P17787+P32297+P30532). Kind of data set: Positive allosteric modulation of human alpha3beta2alpha5 nACHR expressed in HEK-tsA201 cells assessed as potentiation of nicotine-induced current preincubated for 15 mins followed by nicotine-treatment by fluorometric analysis. The data set is classed as cell-based. The gist of the method: as §2

The target in data set [9] is T1, Nicotinic acetylcholine receptor alpha4/beta2/alpha5 (Homo sapiens). Kind of data set: Agonist activity at human alpha4beta2alpha5 nACHR expressed in HEK-tsA201 cells by fluorometric analysis. Format: cell-based.
The target of data set [10] is Nicotinic acetylcholine receptor alpha4/beta2/alpha5 (Homo sapiens, UniProt P17787+P30532+P43681). Put plainly: Positive allosteric modulation of human alpha4beta2alpha5 nACHR expressed in HEK-tsA201 cells assessed as potentiation of nicotine-induced current preincubated for 15 mins followed by nicotine-treatment by fluorometric analysis. The data set is classed as cell-based. The gist of the method: as §2

The subject of data set [11] is Mus musculus. Put plainly: AUC in mouse at 2 mg/kg, po. Format: ADME, organism-based, Plasma. Also on record: dose 2 mg/kg, route oral. Particulars: in vivo. The essentials: as §1
Data set [12] in a line: Plasma concentration in mouse at 10 mg/kg, ip after 2 hrs. Also on record: dose 10 mg/kg, route intraperitoneal. Format: ADME, organism-based. The gist of the method:
(§3)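 Mice were given 10 mg/kg by intraperitoneal injection. Plasma and brain drug levels were measured 2 h after dosing.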

The target of data set [13] is Neuronal acetylcholine receptor; alpha3/beta4 (Homo sapiens) (UniProt P30926+P32297). Put plainly: Positive allosteric modulation of human alpha3beta4 nACHR expressed in HEK-tsA201 cells assessed as potentiation of nicotine-induced current preincubated for 15 mins followed by nicotine-treatment by fluorometric analysis. The data set is classed as cell-based. The essentials: as §2

Data set [14] is described as follows: Half life in mouse at 1 mg/kg, iv and 2 mg/kg, po. Particulars: in vivo. Format: ADME, organism-based. The essentials:
as §1

Data set [15] can be described thus: Drug uptake in mouse brain at 10 mg/kg, ip after 2 hrs. The settings on record: read-out: Drug uptake. Also on record: dose 10 mg/kg, route intraperitoneal. Format: ADME, organism-based. The essentials: as §3
Data set [16] addresses Neuronal acetylcholine receptor; alpha3/beta2 (Homo sapiens) (UniProt P17787+P32297). Kind of data set: Positive allosteric modulation of human alpha3beta2 nACHR expressed in HEK-tsA201 cells assessed as potentiation of nicotine-induced current preincubated for 15 mins followed by nicotine-treatment by fluorometric analysis. The data set is classed as cell-based. The gist of the method: as §2

The target of data set [17] is T2, Neuronal acetylcholine receptor; alpha4/beta2. Kind of data set: Positive allosteric modulation of alpha4beta2 nACHR (unknown origin). The data set is classed as protein-complex assay.

Active and inactive are the calls of the source. No cut-off for these calls is given here. Some results are limits rather than exact numbers.

The Cmax is the peak of the concentration-time curve. As a reminder, the EC50 is the midpoint of the concentration-response curve. The term AUC denotes concentration integrated over time. Low values mean low exposure, high ones high exposure. As a reminder, the half-life is how long it takes for the measured level to halve.

Sequence of Nicotinic acetylcholine receptor alpha4/beta2/alpha5 (P17787 whole entry): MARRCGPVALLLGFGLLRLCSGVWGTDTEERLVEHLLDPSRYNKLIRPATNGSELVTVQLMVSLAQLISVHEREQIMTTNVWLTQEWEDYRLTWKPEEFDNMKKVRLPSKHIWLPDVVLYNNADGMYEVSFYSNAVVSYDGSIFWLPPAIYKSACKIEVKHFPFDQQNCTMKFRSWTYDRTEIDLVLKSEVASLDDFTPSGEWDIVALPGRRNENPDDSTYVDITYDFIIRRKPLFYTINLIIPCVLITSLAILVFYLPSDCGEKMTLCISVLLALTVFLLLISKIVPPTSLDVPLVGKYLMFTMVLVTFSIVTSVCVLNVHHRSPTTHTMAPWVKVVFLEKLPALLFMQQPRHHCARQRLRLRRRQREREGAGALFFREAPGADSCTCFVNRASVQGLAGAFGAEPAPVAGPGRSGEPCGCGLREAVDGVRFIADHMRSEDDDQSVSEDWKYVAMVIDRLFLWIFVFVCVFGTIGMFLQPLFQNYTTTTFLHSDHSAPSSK
Sequence of Nicotinic acetylcholine receptor alpha4/beta2/alpha5 (P43681 whole entry): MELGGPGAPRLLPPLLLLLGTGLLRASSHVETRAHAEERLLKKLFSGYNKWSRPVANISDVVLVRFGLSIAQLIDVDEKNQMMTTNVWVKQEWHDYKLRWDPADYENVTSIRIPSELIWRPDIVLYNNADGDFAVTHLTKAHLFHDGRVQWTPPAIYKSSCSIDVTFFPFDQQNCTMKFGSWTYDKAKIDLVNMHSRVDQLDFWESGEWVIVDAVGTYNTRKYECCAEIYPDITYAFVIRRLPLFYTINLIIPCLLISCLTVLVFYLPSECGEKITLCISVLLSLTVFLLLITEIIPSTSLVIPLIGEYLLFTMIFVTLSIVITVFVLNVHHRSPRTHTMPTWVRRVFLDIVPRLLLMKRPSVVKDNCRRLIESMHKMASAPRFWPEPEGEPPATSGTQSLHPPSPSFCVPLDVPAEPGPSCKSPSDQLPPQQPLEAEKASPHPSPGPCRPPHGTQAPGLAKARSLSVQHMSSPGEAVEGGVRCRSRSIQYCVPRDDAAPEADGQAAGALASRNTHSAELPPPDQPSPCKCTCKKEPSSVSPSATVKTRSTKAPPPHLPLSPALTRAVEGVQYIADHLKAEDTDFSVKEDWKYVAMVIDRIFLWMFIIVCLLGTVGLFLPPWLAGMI
Sequence of Nicotinic acetylcholine receptor alpha4/beta2/alpha5 (P30532 whole entry): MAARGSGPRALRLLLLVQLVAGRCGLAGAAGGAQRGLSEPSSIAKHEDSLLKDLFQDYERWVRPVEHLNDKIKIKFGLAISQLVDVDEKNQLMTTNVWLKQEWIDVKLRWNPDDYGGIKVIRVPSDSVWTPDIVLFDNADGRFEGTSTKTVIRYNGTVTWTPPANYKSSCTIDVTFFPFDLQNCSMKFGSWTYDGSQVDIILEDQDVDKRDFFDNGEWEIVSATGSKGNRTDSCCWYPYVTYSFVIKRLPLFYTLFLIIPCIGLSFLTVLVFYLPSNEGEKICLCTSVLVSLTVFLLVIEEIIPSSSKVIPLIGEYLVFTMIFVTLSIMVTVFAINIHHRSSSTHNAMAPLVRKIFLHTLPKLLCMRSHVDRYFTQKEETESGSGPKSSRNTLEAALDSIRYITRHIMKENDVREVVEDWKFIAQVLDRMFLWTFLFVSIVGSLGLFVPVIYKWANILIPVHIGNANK
T2 sequence (P17787 whole entry): as the sequence (P17787 whole entry) above
T2 sequence (P43681 whole entry): as the sequence (P43681 whole entry) above

Compound `N#Cc1cccc(-n2nnc(-c3cccnc3)n2)c1` showed a F in the data set on Mus musculus [1] of 100%. Further, in [2], the Emax stood at 2.5. Besides, in data set [3], the Activity is more than 50%. For the same compound, the result in data set [4], in [8], in [9], in data set [13] and in [16] was inactive. The outcome in data set [5] was Active. In addition, in the data set with Mus musculus [6], the Vd is 2.7 L/kg. The compound further gave a peak concentration (Cmax) in data set [7] of 4.1 µM. In addition, in data set [10], the half-maximal effective concentration (EC50) is 2000 nM. Moreover, the exposure (AUC) with Mus musculus [11] came to 21 µM·h. Moreover, the concentration at 2 h was found to be 11 µM in data set [12] and 4.4 µM in data set [15]. The compound also had a half-life in data set [14] of 54 min.
Regarding `N#Cc1cccc(-c2nc(-c3cccnc3)no2)c1`, the EC50 in [17] worked out at 990 nM; in data set [10] it was 790 nM. Also, in data set [3], the Activity was more than 50%. The outcome in [4], in data set [8], in [9], in data set [13] and in data set [16] was inactive. In addition, the outcome in [5] was Active.

Source of the values: ChEMBL document CHEMBL3102781, “Synthesis and activity of substituted heteroaromatics as positive allosteric modulators for α4β2α5 nicotinic acetylcholine receptors” (Bioorg Med Chem Lett, 2014).
